# Results as given in the EternaBench riboswitch data.
# System: MS2 coat protein
# Assay: apparent Kd, MS2 coat protein; higher = weaker binding; RNA-MaP array; FMN 200 µM where present
# Summary of the method: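 In 100 mM Tris-HCl pH 7.5, 80 mM KCl, 4 mM MgCl2, BSA, DTT, yeast tRNA and Tween-20, SNAP-549-labelled MS2 coat protein was titrated from 0.7 or 1.5 nM, doubling to 3 µM, over designs transcribed by stalled E. coli RNA polymerase on Illumina sequencing-chip clusters. This was done first without ligand, then with ligand held constant. After green signal was normalised to red-channel RNA signal and control-cluster median Fmax, the apparent Kd was taken as the median of filtered per-cluster binding-curve fits.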
# [1] = designed as: OFF switch for flavin mononucleotide, no ligand
# [2] = ligand present: flavin mononucleotide, designed as: OFF switch for flavin mononucleotide
# [3] = designed as: ON switch for flavin mononucleotide, no ligand
# [4] = ligand present: flavin mononucleotide, designed as: ON switch for flavin mononucleotide
Sequence,apparent Kd [1] [nM],apparent Kd [2] [nM],apparent Kd [3] [nM],apparent Kd [4] [nM]
AAUAACAGAGGAUAUACUGUUUUAUGUGUUUGUUAUUUUAAACAUGAGGAUCACCCAUGUAGAAGGCUGAAUAA,22.5,21.7,–,–
AAUAGCUAAGGAUAUACAUGAGGAUCACCCAUGUAAAACACUACUUGGAACCGCCUCGGUAGAAGGUAGAAAAU,–,22.3,–,–
AAUAUAAAAGAGCUGGAUACUCAAACAUGAGGAUCACCCAUGUAGGAUAUCAGCACGAUAAGUGCUGAGAAGGACAACCAGCUC,14.6,15.6,–,–
AAUAUAAAGAGCUGGCUCAAUUUAACAUGAGGAUCACCCAUGUAGGAUAUCAGCACGAUAAGUGCUGAGAAGGACAUCCAGCUC,16.7,36,–,–
AAUAUGAGCUGGUUUAAACUCAAAACAUGAGGAUCACCCAUGUAGGAUAUCAGCACGAUAAGUGCUGAGAAGGACAUCCAGCUC,14.2,16.5,–,–
AAUAUGUUGCAGAAGGUUAUAUUUAUUUAGUACCUCAUGACAUGAGGAUCACCCAUGUUUUUGUUGAAGGAUAUGCAAUAUAUU,17.1,13.7,–,–
AAUCGGGAGCAGAAGGCAUGUCAAAAGACAUGAGGAUCACCCAUGUAUAAAAGGCGAAAGCCGCAUGAGGAUAUGCUCCCGUAA,–,–,29.4,5.81
AAUCUGUCGGUAGGAUAUCAGUUAGGAGAGCCGACAUGAGGAUCACCCAUGUACAGAAUCAAGGGUGAGAAGGACCGGGUAGUA,–,–,114,111
AAUCUUUUUAUGGGAUUAGAAUAUGAGGAUAUCAUUUGUUUAUACAUGAGGAUCACCCAUGUUUCUGAGAAGGCAUAUAUAAUA,–,–,44.6,10.2
AAUGCACAUGAGGAUCACCCAUGUAAGACAAAGACAGGAUAUGGGCCGCAUGGCUCUGGCCCAGAAGGGUCAGUCG,–,–,25,18.6
AAUGCGGCAGGAUAUACAUGAGGAUCACCCAUGUAGAUCAGAUAUAUGGUCGAACCAUGUAGAAGGGCCGCAAA,34.3,129,–,–
AAUGUACUCGGAGGAUAUCCCACAUGAGGAUCACCCAUGUGGGUCACUGAUUCUCGUAUCGUCCGGGAGAAGGCCGAGAACUGA,34.6,111,–,–
AAUGUUUGAUUCCACUUACACAUGAGGAUCACCCAUGUUAUCGAGGAUAUGCAUUAGAGUGUUUAGCAGAAGGCGAUGUAAUUG,8.46,25,–,–
AAUUAACAUGAGGAUCACCCAUGUGAGGAUAUGGUAUUAUUUGGACAGUUAUGAUAUACCAGAAGGCACAAAUA,32.6,45.9,–,–
AAUUAACAUGAGGAUCACCCAUGUGAGGAUAUGGUAUUAUUUGGACAGUUAUGAUCUACCAGAAGGCACAUAUA,39,65.1,–,–
AAUUAAUUAAUUAAGUACAUGAGGAUCACCCAUGUAAGUGAUCAGGAUAUCAGCUCGAUUAGAGCUGAGAAGGGAUCCAUGUAC,–,–,531,303
AAUUAAUUGUAGAAGGUACUUAAUUAUGUUAUGUAAGGAUAUACGUAAUUAUUACGUCUUGUAUGACAUGAGGAUCACCCAUGU,–,–,12.9,11
AAUUAUUAUUGAGGAUAUCGUAUUGAAACAAUACGAGAAGGCGGAAUAAACAUGAGGAUCACCCAUGUGAGCCUGAUGCUUGUG,17,18.7,–,–
AAUUAUUAUUGAGGAUAUCGUAUUGAAACAAUAUGAGAAGGCGGGAUAAACAUGAGGAUCACCCAUGUGAGCCUGAUGCUUGUG,16.3,15.6,–,–
AAUUCACAUGAGGAUCACCCAUGUCAGGAUAUGGUUUCACGUUUUUCUUUUCUUGAUUCCAGAAGGGACAGCUA,65.6,82,–,–
AAUUCACAUGAGGAUCACCCAUGUCAGGAUAUGGUUUCACUUUUUUCUUUUCUUGAUUCCAGAAGGGACAGCUA,77.3,68.5,–,–
AAUUCACAUGAGGAUCACCCAUGUGAGGAUAUGGAUUCGCUGGCCGUAGCCAGUGGAUCCAGAAGGCGCAUGAU,29.2,35.6,–,–
AAUUGAAACGUAGGAUAUCGCUAUAAAUUAAUUCGAGAAGGACGUACAUGAGGAUCACCCAUGUUAAAUGGUGUAGUUUAGUUG,108,270,–,–
AAUUGACACGUAGGAUAUCGAACUAUAUUAACACGAGAAGGACGUACAUGAGGAUCACCCAUGUUUAAUGGAGUAGAUAAGUUG,144,283,–,–
AAUUGACACGUAGGAUAUCGAACUAUUUUAACACGAGAAGGACGUACAUGAGGAUCACCCAUGUUUAAUGGUGUAGAUAAGUUG,70.9,188,–,–
AAUUUAAUACAUGAGGAUCACCCAUGUAAAUUAAUUAAGAUCUAGGAUAUCAGCUCGAAUAGAGCUGAGAAGGAGAUCACAUGU,–,–,17.4,15.1
AAUUUACAGCUAGGAUAUACAUGAGGAUCACCCAUGUAAUGAUCGGAUCUUAUGAUCGUAUCCGUGUAGAAGGAGCAAAUAAGA,8.12,8.8,–,–
AAUUUACAGGGAGGAUAUACAUGAGGAUCACCCAUGUAAUCAUAUGAUAUUUUUUUUGUAUGAGUGUAGAAGGCCCAAAUAACA,9.27,11.4,–,–

Sequence,apparent Kd [1] [nM],apparent Kd [2] [nM],apparent Kd [3] [nM],apparent Kd [4] [nM]
AAUUUACAUGAGGAUCACCCAUGUGAGGAUAUGAUACUAUGUACUUCGGUACAUAGUAUCAGAAGGCAUGUGAA,128,97.7,–,–
ACAAAUGGAGGAUAUACAUGAGGAUCACCCAUGUAUAUCCUACAUAUGUGAUCUUUAUGUAGAAGGCCAUUUGA,12.2,11.5,–,–
ACAAAUGGAGGAUAUACAUGAGGAUCACCCAUGUUUAUCCUACAUGUGUGAUAAUAAUGUAGAAGGCCAUUUGA,19.7,13.2,–,–
ACAAGUUUGUAGAAGGACGACUAAUUUGUAUUCGUAGGAUAUACUAUUUACAUGAGGAUCACCCAUGUUUUUAUGGAACAAUGU,11.9,16.2,–,–
ACAAUACAUGAGGAUCACCCAUGUUAGGAUAUACGCAUGCAUGCAUGCAUGCAUGCAAGUAGAAGGAACCAUGC,28.6,26.8,–,–
ACACGUGUGUCAGGAUAUCACACUAAUUGGACUAACUAUAUGAAAGCACAUGAGGAUCACCCAUGUGAGAAGGGACGCCACCUG,12,9.97,–,–
ACAUACUAUCGAGGAUAUCGGUAAGAAAAGUUACGAGAAGGCGAUUAUAAAUUUAUAUUAUUAUACAUGAGGAUCACCCAUGUA,–,–,20.9,21.3
ACAUACUCUCGAGGAUAUCGUAUAAUUAUUAAACGAGAAGGCGAUUGUUUAUUUCUAAUACACGACAUGAGGAUCACCCAUGUA,–,–,27.1,25.4
ACAUAGUUAGGAUAUGCUGCUCGUCACUUGCGUGAUGAGUAGCAGAAGGAACAUGAGGAUCACCCAUGUAAAGA,29.9,29.5,–,–
ACAUCGACAGGAUAUACGUGAGUGGAAAAAGUAUGUCCACUACAUGAGGAUCACCCAUGUAGAAGGGUCGAUGA,16.2,15,–,–
ACAUCGUGAGACAUGAGGAUCACCCAUGUGUGAUAGUGGGCACAGGAUAUCCAAAUUUGGAAUUUGGAGAAGGGUGAUCGUUAA,–,–,72.1,68.6
ACAUCGUGAGACAUGAGGAUCACCCAUGUGUGAUAGUGGGCACAGGAUAUCCAGACUUGGAAUCUGGAGAAGGGUGAUCGUUAA,–,–,86.7,129
ACAUCUAGAGGAUAUACAUGAGUGAUACACGUAUUUCCACUACAUGAGGAUCACCCAUGUAGAAGGCUAGAUGA,50,16.9,–,–
ACAUGACAUGAGGAUCACCCAUGUGAGGAUAUGCGAAAAAAAAAAAAAAAAAAAAAAAGCAGAAGGCACAAAAA,180,280,–,–
ACAUGAGACUAAGGAUAUGAUGUACCUAUAUGUGACAUGAGGAUCACCCAUGUGGUAAGUAUGAUUCAGAAGGUAGAGAUAUGU,–,–,98.7,32.6
ACAUGAGGAUCACCCAUGUAAUGAUGGGUACUAUAUUAUUCGUAGGAUAUCGUUGUUAGUUUGUUCGAGAAGGACGUUUGCCUU,1220,1200,–,–
ACAUGAGGAUCACCCAUGUAGAAUGAAGAAGGUAGUUACUUGAGACUCACCCAUGUACAUAGGACUAAGGAUAUUCUAAUAAUU,–,–,14.5,8.5
ACAUGAGGAUCACCCAUGUAUACAUAGGAUAUUGGUGAUCAGGGAUGUUUUACAGGAUAUGUCUGCGAGAAGGAUGCAAGUUGU,–,–,360,70.4
ACAUGAGGAUCACCCAUGUAUUACAUGGUUAAGUUUAUAAACAGAAGGCGAUAAUACUUAUUGUUCGAGGAUAUGUAAUCAAUU,113,84.1,–,–
ACAUGAGGAUCACCCAUGUGAAAACAAUGGCUGACACAGAGAUAGGAUAUAUGUGCAUAUCAAACAUAGAAGGGUCAUAACUGG,50,50.6,–,–
ACAUGAGGAUCACCCAUGUGAACAUAGGAUAUUGGUGAUCAGGCAUGUUAUACAGGAUAUGUCUGCGAGAAGGGUGCACGUUGC,–,–,524,412
ACAUGAGGAUCACCCAUGUUAAAUGAGGAUAUAUGACUGCACAUGAGGUUCACCCAUGUUCUACCGUAGAAGGUAUAAAUAAUU,–,–,71.7,76.1
ACAUGAGGAUCACCCAUGUUCACAUAGGAUAUUGAUUAUAUUGGAUAUAUUUUUUUUAUAAUACACAAGAAGGAUGCAAGAUGG,–,–,19.3,16.3
ACAUGCAUAGCGAUAUGAUCGAGAGAUCAUGUCGCUAAAUUUAGAAGGACAUGAGGAUCACCCAUGUAGGAUAUGGGAGCAUGC,–,–,87.9,17.1
ACAUGCGGAUGAGGAUAUUCAUUUAUGAGGAUAGAAGAAGGCAUACAUGAGGAUCACCCAUGUAUACGCAUGAGGAUCCCUUAU,41.1,40,–,–
ACAUUGCGAGGAUAUACAUGAGGAUCACCCAUGUGGUAGCAGAUACGGUAGGGCUAGUGUAGAAGGUGUCAUGG,112,96.3,–,–
ACAUUGCGAGGAUAUACAUGAGGAUCACCCAUGUGGUAGUAGAUACGGUAGGGCUAGUGUAGAAGGUGUCAUGG,137,131,–,–
